A selection: hits, their analogues and other compounds. The true share with any hit is near 3.8%.
Measles CPE – compounds protecting cells from measles virus cytopathic effect, primary screen, measles RdRp inhibitor project, single point, MLSMR library, absorbance | Measles virus-infected cells, CPE protection | protection (pct of control), % at 4 µM | hit rate 1.5% among 140,000 | AID 841, 2007; in the data active = protection mostly above about 24%, no sharp cut-off; inactive = mostly below about 26%
SDO1 yeast rescue – growth rescue of sdo1-depleted yeast, primary screen, S. cerevisiae, bone marrow failure model. S. cerevisiae sdo1-depleted JHY4D growth rescue, OD600 30 h; active compounds read high; pdr5 snq2 efflux-pump mutant strain. z-score at 10 µM. hit rate 0.21% among 140,000;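 active = z-score above 3 at both the 24 hr and the 30 hr optical density reads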;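 also: z-score against mean and SD of all compound wells on the same plate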
Yeast lifespan up – compounds extending yeast replicative lifespan, primary screen, S. cerevisiae, OD615 | S. cerevisiae growth with nicotinamide; deaD strain in restrictive glucose medium | inhibition of the nicotinamide effect, % at 10 µM | hit rate 0.68% among 130,000;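 active = inhibition above a set limit, placed 3 SD over the median of all compounds, cut at about 26% in these data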;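 also: 0% = nicotinamide-treated wells and 100% = cells grown without nicotinamide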
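Measured by: optical density (absorbance) at 615 nm; System: modified budding yeast, DeaD strain; Medium: restrictive CSMM-D dextrose medium; Timing: 4 h preincubation then 48 h treatment at 30 °C.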
BB579 growth dn – growth inhibitors of yeast BB579 in restrictive medium, primary screen, yeast lifespan-shortening project, S. cerevisiae; OD615, 48 h; inhibition, % at 10 µM; hit rate 0.51% among 140,000;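 active = inhibition above a set limit, 3 SD over the mean compound inhibition, cut at about 44% in these data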
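Test system: Saccharomyces cerevisiae DeaD strain BB579, replicative lifespan model yeast | Buffer or medium: Restrictive CSMM-D medium | Doses: One dose, 10 µM compound with 0.25% DMSO | Incubation: 48 h exposure, 30 °C | Detection: Culture absorbance at 615 nm | Control set: Amphotericin B at 10 µg/mL as positive control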
RAM network inh – inhibitors of the yeast RAM network, primary screen, dse1pr::URA3 reporter, 5-FOA selection | S. cerevisiae dse1pr::URA3 reporter, 5-FOA growth OD615, 2 d; analog-sensitive cbk1-as2 kinase mutant strain | inhibition, % at 50 µM | hit rate 1.8% among 190,000 | AID 868, 2007;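 active = inhibition above a set limit, 3 SD over mean compound inhibition, cut at about 8.4% in these data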;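 also: 0% = DMSO-only wells with no growth and 100% = 10 µM 1-NA-PP1 full growth; inhibition rescues growth on 5-FOA so higher OD means more RAM inhibition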
sdo1 rescue conf – SDO1-depleted yeast growth rescue, concentration-response, diseases of bone marrow failure, JHY4D, OD600. hit rate 44% among 440. shares compounds with SDO1 yeast rescue. S. cerevisiae JHY4D (SDO1-depleted) growth rescue, 30 h; active compounds read high; efflux-deficient strain, SNQ2 and PDR5 mutated. AID 949, 2007. OD recovery (no concentration beside the values);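 active = yeast growth recovered at 30 hours, either rising with dose fitted slope above 0.001 or with average optical density gain above 0.07, some results past the limit were not filed as active; inactive = growth falling with dose or no effect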;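 also: gain in OD600 from 0 h to 30 h averaged across all seven doses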
* hit, by the source's call; / = no result given.

SMILES | Measles CPE | SDO1 yeast rescue | Yeast lifespan up | BB579 growth dn | RAM network inh | sdo1 rescue conf
COc1cc(/C=c2\s/c(=C\C(=O)C(C)(C)C)[nH]c2=O)cc(OC)c1OC | / | / | / | / | 8.8* | /
COc1cccc(CNC(=S)Nc2cc(OC)ccc2OC)c1 | / | / | / | / | 2 | /
CCOC(=O)C(C(=O)OCC)C(Nc1cccc(Br)c1)c1ccccc1 (stereo not given) | 31* | -0.78 | 29 | 1 | 1 | /
COc1ccc(C2CC(c3cccs3)=NN2c2ccc(C=O)cc2)cc1 (stereo not given) | 3 | -1.1 | 2 | -26 | 6 | /
C=CCN=C(C)C1=C(O)C(C)OC1=O (stereo not given) | 14 | 14* | -2 | -9 | 0 | 0.097*
Cn1cc(CNC(=O)c2cc(-c3ccccc3)nc3ccc(Br)cc23)cn1 | 11 | -1.1 | -4 | -51 | 3 | /
CCOc1ccc(C2c3c(oc4ccccc4c3=O)C(=O)N2CCCN2CCOCC2)cc1OCC (stereo not given) | 17 | 2.5 | -1 | -51 | 1 | 0.061
Cc1ccc(C)[n+](CC(=O)N2CCCCC2)c1 | / | / | / | / | 1 | /
CCOc1ccc(/C=N/NC(=O)c2c(-c3ccccc3)noc2C)cc1 | 11 | -0.41 | 8 | -30 | 11* | /
O=C(COC(=O)c1cccc2ccccc12)NCCCc1ccccc1 | 10 | 11* | 1 | -23 | 11* | 0.051
COc1ccc(NC(=S)N(CCc2nc3cc(C)c(C)cc3[nH]2)Cc2cccnc2)cc1 | 6 | 1.6 | -11 | -33 | -1 | /
O=C(Nc1ccc(F)cc1)C1CCCO1 (stereo not given) | / | / | / | / | 1 | /
CCOc1ccccc1Nc1nc(N)nc(CN(C)C2CCCCC2)n1 | 3 | 1.2 | -5 | -20 | 1 | /
COc1ccc(OCC(O)Cn2c(Nc3ccccc3)nc3c2c(=O)n(C)c(=O)n3C)cc1 (stereo not given) | 4 | 1.2 | 0 | -67 | 3 | 0.052*
O=C(O)c1cccc(N/N=C/c2cc(Br)cc(Br)c2O)c1 | 9 | -0.27 | 2 | -41 | 7 | /
COc1ccccc1CNc1nc(S(=O)(=O)c2ccccc2)c(Cl)s1 | 7 | -0.28 | -3 | -59 | 9.8* | /
Oc1ccccc1/C=N/n1cnnc1 | 14 | 0.18 | -13 | 7 | 0 | /
CCOC(=O)c1cccnc1SCC(=O)NC(C)CC (stereo not given) | 16 | 2 | -4 | -33 | 0 | 0.09*
CCOc1ccc2c(c1)c(N=Nc1cccc(C(=O)O)c1)c(O)n2C | 5 | -0.86 | 6 | -48 | 10* | /
COCCN1C(=O)C(O)=C(C(=O)c2ccco2)C1c1cccc(Oc2ccccc2)c1 (stereo not given) | 31 | 9* | 4 | -5 | 6 | 0.076*
O=C1ON=C(c2ccccc2)/C1=C/c1ccc(OS(=O)(=O)c2ccccc2)cc1 | 4 | 0.03 | 11 | 58* | 2 | /
O=C(OCc1ccccc1)C1CCCN1C(=O)c1ccccc1[N+](=O)[O-] (stereo not given) | 2 | -0.4 | -4 | -55 | 0 | /
Cc1oc(-c2ccccc2)cc1C(=O)Nc1cccc(/C=C\C(=O)O)c1 | / | / | / | / | 8.5* | /
Cn1c(=O)c2c(nc(NCc3ccccc3)n2CCCc2ccccc2)n(C)c1=O | 1 | -1.2 | -2 | -83 | 4 | /
Cc1c(Cl)cccc1NC(=O)c1ccc(-n2ccnc2)nc1 | 5 | 3.5* | -18 | -24 | 2 | 0.051
SMILES | Measles CPE | SDO1 yeast rescue | Yeast lifespan up | BB579 growth dn | RAM network inh | sdo1 rescue conf
CCN(c1ccc(NC(=O)COC(=O)c2ccc(S(=O)(=O)N3CCCC3)cc2)cc1)C(C)C | 20 | -0.3 | -30 | -36 | -1 | /
N#C/C(=C\c1ccc(Sc2ccccc2)o1)c1nc2ccccc2[nH]1 | 5 | -0.09 | 2 | -69 | 7 | /
Cc1ccc(SC(c2ccccc2)C(Cn2cncn2)C(=O)c2ccccc2)cc1 (stereo not given) | 6 | -1.1 | -8 | -7 | 3 | /
CCOc1ccccc1Nc1nnc(SC(C)C(=O)Nc2nc(-c3ccccc3)cs2)s1 (stereo not given) | 28 | -0.27 | 4 | -33 | 6 | /
O=C(C/C=N/OCc1c(Cl)cccc1Cl)c1cnc(-c2ccccc2)s1 | 9 | -0.05 | -5 | -46 | 5 | /
COC(=O)C1=C(C)N=c2s/c(=C/c3cccs3)c(=O)n2C1c1cccs1 (stereo not given) | 4 | -0.78 | -18 | -58 | 9.2* | /
O=C(C[n+]1ccc(C(=O)NCc2ccccc2)cc1)c1ccc(OC(F)F)cc1 | / | / | / | / | 0 | /
CC(C)(C)C1CCC2(CC1)Nc1cccc3cccc(c13)N2 | 7 | -1.9 | -3 | 3 | 8.9* | /
O=C(O)CCCn1cc(NC(=O)c2c(F)cccc2F)cn1 | / | / | / | / | 1 | /
CC(NC(=O)c1cn(C(C)c2ccccc2F)nn1)c1ccncc1 (stereo not given) | / | / | / | / | 1 | /
O=C(CSCc1ccc(Cl)cc1)NCc1ccc2c(c1)OCO2 | 3 | -1.8 | -13 | -11 | 0 | /
Cc1cc(C)cc(NC(=S)NN)c1 | / | / | / | / | 2 | /
O=C(O)CCSc1nnc(-c2cccnc2)n1-c1ccccc1 | 6 | -0.38 | -13 | -17 | 0 | /
O=C(Nc1nc(-c2ccc(Cl)s2)cs1)c1ccncc1 | 58* | 0.67 | -5 | 1 | 5 | /
Cc1ccc(C(=O)N/N=C2/NC(=O)CC(C(=O)Nc3ccccc3)S2)cc1 (stereo not given) | 7 | 1.3 | -5 | 9 | 4 | /
CCn1c(O)c(N=NC2=NC(=O)CS2)c2ccccc21 | 12 | 16* | -5 | -26 | 1 | 0.079
O=C(C1CCCN(CCCc2ccccc2)C1)N1CCCCCC1 (stereo not given) | 8 | -0.04 | 2 | -17 | 3 | /
Cc1ccc(-n2c(C)cc(/C=C3\NC(=O)NC3=O)c2C)c(C)c1 | 7 | -1.4 | 9 | -35 | 2 | /
O=C(COC(=O)CNS(=O)(=O)c1c(Cl)cccc1Cl)Nc1ccccc1Sc1ccccc1 | 6 | 0.35 | 7 | -41 | 8 | /
COc1ccccc1-n1c(SCC(=O)Nc2ccc3c(c2)OCO3)nc2c(c1=O)SCC2 | 15 | 0.67 | -11 | -53 | 2 | /
CSc1cc(C)n(-c2ccc(Cl)cc2)c(=S)c1C(C)=O | 2 | 11* | -7 | -33 | 4 | 0.05
Cc1cn(C2CC3OCC3O2)c(=O)[nH]c1=O (stereo not given) | 15 | 0.53 | -8 | -24 | 0 | /
Cc1cc(C)cc(CC(Cc2nc3ccccc3[nH]2)c2nc3ccccc3[nH]2)c1 (stereo not given) | 37* | -0.68 | -6 | 5 | 0 | /
Cc1cccc(NC(=O)C2(c3ccc([N+](=O)[O-])cc3)CCCC2)c1 | 1 | 6.5* | -3 | -18 | 5 | 0.051
